According to ChEMBL document CHEMBL6134900 (J Med Chem, 2025):
Calls of active or inactive are those of the source. The rule behind the calls is not given here.

Key:
[1] = In vivo PROTAC activity at CRBN/SMARCA2 in female athymic nude mouse xenografted with human NCI-H2030 cells harboring SMARCA4 mutant assessed as SMARCA2 degradation at 5 mg/kg, po administered once daily via gavage for 17 days by Western blotting analysis relative to control; format: functional; conditions: time 17 day
Outline: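 H2030 cells (10 × 10^6, PBS/Matrigel 1:1) implanted subcutaneously in the flank of female nude mice. Randomised below 200 mm3. 5 mg/kg or vehicle given by oral gavage once daily for 17 days in 10% DMSO/40% PEG300/1% Tween-80/49% saline. Tumours collected 24 h after dosing. SMARCA2 measured by Western blot against β-actin, relative to vehicle.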

[2] = Drug metabolism in mouse liver microsomes assessed as N-dealkylation mediated 2-(6-amino-5-(4-(3-fluoro-4-(piperazin-1-yl)benzyl)piperazin-1-yl)pyridazin-3-yl)phenol metabolite formation at 10 uM incubated for 60 mins by LC-UV-HRMS analysis; format: ADME, Microsome; conditions: 1 h
Outline: (§1)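 Compound at 10 μM incubated with mouse liver microsomes at 37 °C for 60 min. Metabolites detected by LC-UV-HRMS, structures proposed from MS and MS2 data, and each metabolite given as a percentage.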

[3] = Drug metabolism in mouse liver microsomes assessed as hydrolysis mediated M3 metabolite formation at 10 uM incubated for 60 mins by LC-UV-HRMS analysis; format: ADME, Microsome; conditions: 1 h; outline: as §1
[4] = target: T1, Protein cereblon/SWI/SNF-related matrix-associated actin-dependent regulator of chromatin subfamily A member 2 (Homo sapiens, UniProt P51531+Q96SW2); test: PROTAC activity at CRBN/SMARCA2 in CRBN knockout human H322 cells harboring SMARCA4 mutant assessed as induction of SMARCA2 degradation at 0.1 uM by immunoblot analysis; format: cell-based
[5] = target: Transcriptional coactivator YAP1 (Homo sapiens) (UniProt P46937); test: Induction of YAP1 phosphorylation at S127 residue in human H322 cells harboring SMARCA4 mutant at 0.1 uM incubated for 96 hrs by immunoblot analysis; format: cell-based; conditions: filed as activator
[6] = Toxicity in female athymic nude mouse xenografted with human NCI-H2023 cells harboring SMARCA4 mutant assessed as change in body weight at 5 mg/kg, po administered once daily via gavage for 19 days relative to control; format: organism-based; conditions: in vivo, 456 h, time 19 day
Outline: (§2)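 Cells (H1568 2 × 10^6, H2023 10 × 10^6, HCC515 5 × 10^6) in PBS:Matrigel 1:1, 200 μL, injected subcutaneously into flanks of 6–8-week-old females. Randomized at mean tumor volume 60 mm3 (H1568) or <200 mm3 (others). Dosed in 0.5% methylcellulose + 0.2–1% Tween-80, sonicated on ice. Caliper tumor volume and body weight tracked, mean ± SEM.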

[7] = target: T1, Protein cereblon/SWI/SNF-related matrix-associated actin-dependent regulator of chromatin subfamily A member 2; test: PROTAC activity at CRBN/SMARCA2 in human H322 cells harboring SMARCA4 mutant assessed as induction of SMARCA2 degradation at 0.1 uM in presence of bortezomib by immunoblot analysis; format: cell-based
[8] = target: Transcriptional coactivator YAP1 (Homo sapiens) (UniProt P46937); test: Induction of YAP1 phosphorylation at S109 residue in human H322 cells harboring SMARCA4 mutant at 0.1 uM incubated for 96 hrs by immunoblot analysis; format: cell-based; conditions: filed as activator
[9] = target: T1, Protein cereblon/SWI/SNF-related matrix-associated actin-dependent regulator of chromatin subfamily A member 2; test: PROTAC activity at CRBN/SMARCA2 in human H322 cells harboring SMARCA4 mutant assessed as induction of SMARCA2 degradation at 0.1 uM in presence of Gen-1 by immunoblot analysis; format: cell-based
[10] = Drug metabolism in mouse liver microsomes assessed as mono-oxygenation and N-dealkylation mediated M2 metabolite formation at 10 uM incubated for 60 mins by LC-UV-HRMS analysis; format: ADME, Microsome; conditions: 1 h; outline: as §1
[11] = system: NCI-H2030; test: Inhibition of ERK phosphorylation in human NCI-H2030 cells harboring KRAS G12C mutant/SMARCA4 mutant assessed as reduction in p-ERK level at 1.25 uM incubated for 72 hrs in presence of sotorasib by Western blotting analysis; format: cell-based
[12] = Drug concentration in CRBN I391V mutant mouse plasma at 10 mg/kg, po administered once daily for 3 days and measured at 24 hrs post last dose; format: ADME, organism-based; conditions: time 3 day
Outline: (§3)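 Oral dosing once daily for 3 days: 5–80 mg/kg in C57BL/6 mice, 10–80 mg/kg in CrbnI391V mice. Euthanized 24 h after last dose. Plasma drug level measured. Spleen SMARCA2 by Western blot against actin loading control, relative to vehicle.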

[13] = Toxicity in female athymic nude mouse xenografted with human NCI-H1568 cells harboring SMARCA4 mutant assessed as change in body weight at 40 mg/kg, po administered once daily via gavage for 13 days relative to control; format: organism-based; conditions: in vivo, 312 h, time 13 day; outline: as §2
[14] = target: T1, Protein cereblon/SWI/SNF-related matrix-associated actin-dependent regulator of chromatin subfamily A member 2; test: PROTAC activity at CRBN/SMARCA2 in human H322 cells harboring SMARCA4 mutant assessed as induction of SMARCA2 degradation at 1 uM in presence of MLN4924 by immunoblot analysis; format: cell-based
[15] = Drug metabolism in mouse liver microsomes assessed as oxidative dealkylation and mono-oxygenation mediated M3 metabolite formation at 10 uM incubated for 60 mins by LC-UV-HRMS analysis; format: ADME, Microsome; conditions: 1 h; outline: as §1
[16] = target: T1, Protein cereblon/SWI/SNF-related matrix-associated actin-dependent regulator of chromatin subfamily A member 2; test: PROTAC activity at CRBN/SMARCA2 in human H322 cells harboring SMARCA4 mutant assessed as induction of SMARCA2 degradation at 1 uM in presence of pomalidomide by immunoblot analysis; format: cell-based
[17] = In vivo PROTAC activity at CRBN/SMARCA2 in C57BL/6 mouse assessed as induction of SMARCA2 degradation in spleen at 80 mg/kg, po administered once daily via gavage for 3 days by Western blotting analysis relative to control; format: functional; conditions: time 3 day; outline: as §3
[18] = target: T1, Protein cereblon/SWI/SNF-related matrix-associated actin-dependent regulator of chromatin subfamily A member 2; test: PROTAC activity at CRBN/SMARCA2 in human H322 cells harboring SMARCA4 mutant assessed as induction of SMARCA2 degradation at 1 uM in presence of bortezomib by immunoblot analysis; format: cell-based
[19] = target: Transcriptional coactivator YAP1 (Homo sapiens) (UniProt P46937); test: Induction of YAP1 phosphorylation at S127 residue in human H322 cells harboring SMARCA4 mutant at 1 uM incubated for 96 hrs by immunoblot analysis; format: cell-based; conditions: filed as activator
[20] = Toxicity in immunocompromised mouse xenografted with human NCI-H1568 cells assessed as change in body weight at 80 mg/kg, administered once daily for 21 days; format: organism-based; conditions: in vivo, 504 h, time 21 day
[21] = Drug concentration in C57BL/6 mouse plasma at 5 mg/kg, po administered once daily for 3 days and measured at 24 hrs post last dose; format: ADME, organism-based; conditions: time 3 day; outline: as §3
[22] = In vivo PROTAC activity at CRBN/SMARCA2 in female athymic nude mouse xenografted with human NCI-H1568 cells harboring SMARCA4 mutant assessed as SMARCA2 degradation at 40 mg/kg, po administered once daily via gavage for 13 days by Western blotting analysis relative to control; format: functional; conditions: time 13 day
Outline: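 H1568 cells (2 × 10^6, PBS/Matrigel 1:1) implanted subcutaneously in the flank of female nude mice aged 6–8 weeks. Randomised at about 60 mm3 tumour volume. 40 mg/kg or vehicle given by oral gavage once daily for 13 days in 0.5% methylcellulose/Tween-80, sonicated. Tumours collected 24 h after dosing. SMARCA2 measured by Western blot against β-actin, relative to vehicle.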

Transcriptional coactivator YAP1 (Homo sapiens), sequence (P46937 whole entry): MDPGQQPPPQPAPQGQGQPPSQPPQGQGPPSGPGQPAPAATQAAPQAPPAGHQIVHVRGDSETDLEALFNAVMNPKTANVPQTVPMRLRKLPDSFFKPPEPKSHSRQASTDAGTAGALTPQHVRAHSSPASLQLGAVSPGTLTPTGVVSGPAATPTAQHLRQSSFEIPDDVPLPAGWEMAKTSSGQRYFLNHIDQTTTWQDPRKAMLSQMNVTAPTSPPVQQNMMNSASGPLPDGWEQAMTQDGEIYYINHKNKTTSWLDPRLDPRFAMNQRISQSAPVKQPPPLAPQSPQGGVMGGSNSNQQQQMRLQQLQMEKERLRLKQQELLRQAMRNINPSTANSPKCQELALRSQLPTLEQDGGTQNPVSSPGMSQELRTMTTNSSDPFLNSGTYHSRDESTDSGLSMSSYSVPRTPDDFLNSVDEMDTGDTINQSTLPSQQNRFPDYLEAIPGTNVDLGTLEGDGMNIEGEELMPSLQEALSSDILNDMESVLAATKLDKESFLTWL

## Nc1nnc(-c2ccccc2O)cc1N1CCN(Cc2ccc(N3CCN(CCOc4cccc5c4C(=O)N(C4CCC(=O)NC4=O)C5=O)CC3)c(F)c2)CC1 (configuration not stated)
[1]
  Activity: 40%
[2]
  Drug metabolism: metabolite_detected
[3]
  Drug metabolism: metabolite_detected
[4]
  Activity: inactive
[5]
  Activity: Active
[6]
  Activity: < 10%
[7]
  Activity: inactive
[8]
  Activity: Active
[9]
  Activity: inactive
[10]
  Drug metabolism: metabolite_detected

## Nc1nnc(-c2ccccc2O)cc1N1CCN(Cc2ccc(N3CCC(CN4CCN(c5ccc6c(c5)C(=O)N(C5CCC(=O)NC5=O)C6=O)CC4)CC3)c(F)c2)CC1 (configuration not stated)
[11]
  inhibition: Active
[12]
  concentration at 72 h: 1000 nM
[13]
  Activity: < 10%
[14]
  Activity: inactive
[15]
  Drug metabolism: metabolite_detected
[16]
  Activity: inactive
[17]
  Activity: 70%
[18]
  Activity: inactive
[19]
  Activity: Active
[20]
  Activity: Non-toxic
[21]
  concentration at 72 h: ~100 nM
[22]
  Activity: 50%
